What all share (assay type): cell-based, rabbit
Test [1] concerns the target T1, WT-EAAC1 (Oryctolagus cuniculus, UniProt P31597).
T1 sequence (P31597 1-524): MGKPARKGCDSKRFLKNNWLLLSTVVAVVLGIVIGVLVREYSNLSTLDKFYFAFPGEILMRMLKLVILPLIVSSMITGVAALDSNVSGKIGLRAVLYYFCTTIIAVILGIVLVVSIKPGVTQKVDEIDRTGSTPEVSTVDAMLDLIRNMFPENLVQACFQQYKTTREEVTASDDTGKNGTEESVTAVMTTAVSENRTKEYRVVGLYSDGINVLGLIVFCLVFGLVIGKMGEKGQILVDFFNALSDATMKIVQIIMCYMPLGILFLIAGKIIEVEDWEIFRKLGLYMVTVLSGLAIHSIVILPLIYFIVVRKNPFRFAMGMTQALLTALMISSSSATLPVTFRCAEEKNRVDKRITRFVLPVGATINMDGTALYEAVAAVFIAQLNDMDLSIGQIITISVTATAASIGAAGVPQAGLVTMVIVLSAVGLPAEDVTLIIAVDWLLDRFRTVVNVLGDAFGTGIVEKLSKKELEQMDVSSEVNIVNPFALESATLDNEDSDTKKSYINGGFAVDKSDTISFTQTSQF
Conditions: 2 mM, NaSCN-based buffer. The method, boiled down: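 Two-electrode voltage clamp of oocytes in buffer with all NaCl replaced by NaSCN, grounded through a 2% agarose/2 M KCl bridge. Compounds were 2 mM; TBOA (10 μM) was added to a stopped bath. Steps from −25 mV to −100…+40 mV. Net steady-state current (with minus without) was normalised to the L-aspartate current at +40 mV; mean ± SEM of 3 oocytes (L-aspartate n = 6).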

The target of test [2] is T2, D444A mutant EAAC1 (Oryctolagus cuniculus, UniProt P31597, D444A).
T2 sequence (P31597 1-524 D444A): T1 sequence (P31597 1-524) with D444A
The experiment in a line: Blockade of sodium-dependent transient currents. Conditions: read-out: IC50 for substrates/blockers of charge movements, Xenopus oocytes, mean ± SEM.

The target of test [3] is T3, D444C-EAAC1 (Oryctolagus cuniculus, UniProt P31597, D444C).
T3 sequence (P31597 1-524 D444C): T1 sequence (P31597 1-524) with D444C
The experiment in a line: Blockade of sodium-dependent transient currents. Conditions: D444C; for Decay time of transient currents blocked: 10 mM compound, at −100 mV; for IC50: read-out: IC50 for substrates/blockers of charge movements, Xenopus oocytes, mean ± SEM. The method, boiled down:
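Steps from −25 mV to −100…+40 mV. Transients taken as current without minus current with compound. Charge is the sum of integrals at −100 and +40 mV, normalised to 10 mM of the same compound. IC50 from a generalized Hill fit; decay from a first-order exponential; 3–10 oocytes.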

The target in test [4] is T4, D444E-EAAC1 (Oryctolagus cuniculus, UniProt P31597, D444E).
T4 sequence (P31597 1-524 D444E): T1 sequence (P31597 1-524) with D444E
The experiment in a line: Substrate-induced steady-state transport currents in oocytes expressing D444E. Conditions: 2 mM L-aspartate, other concentrations not given.

For test [5], the target named is T1, WT-EAAC1. The experiment in a line: Substrate-induced steady-state transport currents in oocytes expressing WT. Conditions: 2 mM.
The target in test [6] is T5, D444C mutant EAAC1 (Oryctolagus cuniculus, UniProt P31597, D444C).
T5 sequence (P31597 1-524 D444C): T1 sequence (P31597 1-524) with D444C

The target in test [7] is T6, D444E mutant EAAC1 (Oryctolagus cuniculus, UniProt P31597, D444E).
T6 sequence (P31597 1-524 D444E): T1 sequence (P31597 1-524) with D444E

In test [8] the target is T1, WT-EAAC1. Conditions: WT-EAAC1 in HeLa cells; 5 mM unlabeled succinate.

Molecules are shown by their SMILES. Numbering of substitutions follows the chain as printed.

On to `N[C@@H](CC(=O)O)C(=O)O` [L-Aspartate, L-aspartate], for which the “Effect on the anion conductance” value in test [1] is “stimulated the anion conductance”. Besides, the IC50 in test [2] is 720 ± 80 µM. Further, in test [3], the “Decay time of transient currents blocked” value is recorded as 19.3 ± 1 ms and the IC50 turned out to be 12 ± 2 µM. The “Induction of steady-state transport currents” value in test [4] is given as “not observed”.

`O=C(O)CCC(=O)O` [Succinate, succinate]: in test [1], the “Effect on the anion conductance” value is “not seen”. Besides, the IC50 in test [2] worked out at 870 ± 110 µM; in test [3] it was 840 ± 70 µM. Further, the “Induction of steady-state transport currents” value in test [5] is given as “No steady-state transport currents”. Further, the “Decay time of transient currents blocked” value in test [3] turned out to be 15.7 ± 1.1 ms. Also, the “Inhibition of D-[3H]-aspartate uptake” value is recorded as “fully inhibited” in test [6], “much less sensitive” in test [7] and “In contrast to WT” in test [8].

Source of the values: publication PMC2151622 (The Journal of General Physiology, 2007).
